Assay results from ChEMBL document CHEMBL1123253, “Design and synthesis of a potent and specific renin inhibitor with a prolonged duration of action in vivo” (J Med Chem, 1986).
Non-standard residues stand in square brackets, D forms with d. Residues, ends and D or L forms follow the SMILES beside them. ξ: configuration not given here. *: point of attachment. Sta = CC(C)C[C@H](N)[C@@H](O)CC(=O)O; NMeH = CN[C@@H](Cc1c[nH]cn1)C(=O)O; NHCH2(2-pyridyl) = c1ccc(CN*)nc1; NMeF = CN[C@@H](Cc1ccccc1)C(=O)O; αMeF = C[C@](N)(Cc1ccccc1)C(=O)O; ξαMeF = CC(N)(Cc1ccccc1)C(=O)O; Boc = CC(C)(C)OC(=O)*

Experiments:
Cathepsin D = biological target: T1, Cathepsin D (Bos taurus, UniProt P80209); assay: Inhibition of bovine cathepsin D
T1 sequence (P80209 whole entry): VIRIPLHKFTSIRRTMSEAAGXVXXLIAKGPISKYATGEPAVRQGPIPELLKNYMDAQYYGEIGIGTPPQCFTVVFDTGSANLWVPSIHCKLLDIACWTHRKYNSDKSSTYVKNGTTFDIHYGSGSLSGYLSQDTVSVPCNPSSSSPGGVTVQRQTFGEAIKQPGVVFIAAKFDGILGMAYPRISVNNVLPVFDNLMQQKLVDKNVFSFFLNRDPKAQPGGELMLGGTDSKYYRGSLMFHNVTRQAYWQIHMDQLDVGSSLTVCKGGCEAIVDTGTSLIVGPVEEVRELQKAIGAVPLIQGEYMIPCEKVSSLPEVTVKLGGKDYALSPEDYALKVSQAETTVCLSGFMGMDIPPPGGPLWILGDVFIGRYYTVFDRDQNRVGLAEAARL

Pepsin A = Pepsin A (Sus scrofa, UniProt P00791); assay: Inhibition of porcine pepsin
In short: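 Porcine pepsin with porcine hemoglobin substrate in 0.02 M KCl-HCl buffer pH 2, with compounds dissolved in buffer. Incubation 25 min at 37 °C, then perchloric acid added and acid-soluble fraction absorbance read at 280 nm.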

Renin = biological target: T2, Renin (Homo sapiens, UniProt P00797); assay: Inhibition of human plasma renin; assay type: cell-free
T2 sequence (P00797 whole entry): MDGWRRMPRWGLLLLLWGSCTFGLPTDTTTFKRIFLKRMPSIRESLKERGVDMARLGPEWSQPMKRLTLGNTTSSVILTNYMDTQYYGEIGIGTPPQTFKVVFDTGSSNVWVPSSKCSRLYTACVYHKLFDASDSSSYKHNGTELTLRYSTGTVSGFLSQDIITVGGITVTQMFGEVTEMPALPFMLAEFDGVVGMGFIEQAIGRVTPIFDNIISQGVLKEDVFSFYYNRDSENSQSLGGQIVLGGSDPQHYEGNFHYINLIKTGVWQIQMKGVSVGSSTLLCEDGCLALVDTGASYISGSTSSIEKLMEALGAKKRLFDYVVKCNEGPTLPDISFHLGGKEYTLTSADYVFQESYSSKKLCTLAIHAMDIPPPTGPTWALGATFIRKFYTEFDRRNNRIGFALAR
In short: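 Lyophilized human plasma with 0.1% EDTA as renin source. Plasma is combined with phenylmethylsulfonyl fluoride, maleate buffer pH 6.0 and inhibitor in 1% Tween 80/water, then incubated 90 min at 37 °C. Angiotensin I measured by radioimmunoassay. Percent inhibition taken vs control tubes; IC50 estimated graphically from 3–4 concentrations on a semilog plot.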

Pepsin A, sequence (P00791 whole entry): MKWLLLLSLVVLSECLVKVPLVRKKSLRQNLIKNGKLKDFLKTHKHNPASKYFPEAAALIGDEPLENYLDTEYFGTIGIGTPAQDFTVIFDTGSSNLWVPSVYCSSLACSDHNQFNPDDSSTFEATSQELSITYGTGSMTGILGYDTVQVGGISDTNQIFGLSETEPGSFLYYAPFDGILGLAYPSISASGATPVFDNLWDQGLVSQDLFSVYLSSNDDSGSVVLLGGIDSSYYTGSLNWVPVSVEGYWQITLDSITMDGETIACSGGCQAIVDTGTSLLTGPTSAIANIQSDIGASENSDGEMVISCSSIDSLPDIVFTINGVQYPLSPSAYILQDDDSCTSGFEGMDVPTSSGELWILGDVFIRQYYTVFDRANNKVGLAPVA

Row | Compound | IC50 (Cathepsin D) | IC50 (Pepsin A) | IC50 (Renin)
1 | CC[C@H](C)[C@H](NC(=O)[C@@H](C[C@H](O)[C@H](CC(C)C)NC(=O)[C@H](Cc1c[nH]cn1)N(C)C(=O)[C@H](Cc1ccccc1)NC(=O)[C@@H]1CCCN1C(=O)OC(C)(C)C)C(C)C)C(=O)NCc1ccccn1 | 6.3 µM | 6.8 µM | –
2 | CC[C@H](C)[C@H](NC(=O)[C@@H](NC[C@H](CC(C)C)NC(=O)[C@H](Cc1c[nH]cn1)N(C)C(=O)[C@H](Cc1ccccc1)NC(=O)[C@@H]1CCCN1C(=O)OC(C)(C)C)C(C)C)C(=O)NCc1ccccn1 | – | – | 0.068 µM
3 | CC[C@H](C)[C@H](NC(=O)[C@@H](NC[C@H](CC(C)C)NC(=O)[C@H](Cc1c[nH]cn1)N(C)C(=O)[C@H](Cc1ccccc1)NC(=O)OC(C)(C)C)C(C)C)C(=O)NCc1ccccn1 | – | – | 0.45 µM
4 | CC[C@H](C)[C@H](NC(=O)[C@@H](C[C@H](O)[C@H](CC(C)C)NC(=O)[C@H](Cc1c[nH]cn1)N(C)C(=O)[C@H](Cc1ccccc1)NC(=O)OC(C)(C)C)C(C)C)C(=O)NCc1ccccn1 | – | – | 0.00065 µM
5 | CCC(C)C(NC(=O)CC(O)C(CC(C)C)NC(=O)C(Cc1cnc[nH]1)N(C)C(=O)C(Cc1ccccc1)NC(=O)OC(C)(C)C)C(=O)NCc1ccccn1 (stereo not drawn) | – | – | 0.12 µM
6 | CC[C@H](C)[C@H](NC(=O)C[C@H](O)[C@H](CC(C)C)NC(=O)[C@H](Cc1ccccc1)NC(=O)[C@H](Cc1ccccc1)NC(=O)OC(C)(C)C)C(=O)NCc1ccccn1 (Boc-FF[Sta]I-{NHCH2(2-pyridyl)}) | – | – | 0.024 µM
7 | CC[C@H](C)[C@H](NC(=O)C[C@H](O)[C@H](CC(C)C)NC(=O)[C@H](Cc1ccccc1)N(C)C(=O)[C@H](Cc1ccccc1)NC(=O)OC(C)(C)C)C(=O)NCc1ccccn1 (Boc-F[NMeF][Sta]I-{NHCH2(2-pyridyl)}) | – | – | 0.1 µM
8 | CC[C@H](C)[C@H](NC(=O)C[C@H](O)[C@H](CC(C)C)NC(=O)[C@](C)(Cc1ccccc1)NC(=O)[C@H](Cc1ccccc1)NC(=O)OC(C)(C)C)C(=O)NCc1ccccn1 (Boc-F[αMeF][Sta]I-{NHCH2(2-pyridyl)}) | – | – | > 10 µM
9 | CC[C@H](C)[C@H](NC(=O)C[C@H](O)[C@H](CC(C)C)NC(=O)[C@H](Cc1c[nH]cn1)N(C)C(=O)[C@H](Cc1ccccc1)NC(=O)[C@@H]1CCCN1C(=O)OC(C)(C)C)C(=O)NCc1ccccn1 (Boc-PF[NMeH][Sta]I-{NHCH2(2-pyridyl)}) | – | – | 0.19 µM
10 | CC[C@H](C)[C@H](NC(=O)C[C@H](O)[C@H](CC(C)C)NC(=O)[C@H](Cc1ccccc1)NC(=O)[C@H](Cc1ccccc1)N(C)C(=O)OC(C)(C)C)C(=O)NCc1ccccn1 (Boc-[NMeF]F[Sta]I-{NHCH2(2-pyridyl)}) | – | – | 0.34 µM
11 | CC[C@H](C)[C@H](NC(=O)C[C@H](O)[C@H](CC(C)C)NC(=O)[C@H](Cc1c[nH]cn1)NC(=O)[C@H](Cc1ccccc1)N(C)C(=O)OC(C)(C)C)C(=O)NCc1ccccn1 (Boc-[NMeF]H[Sta]I-{NHCH2(2-pyridyl)}) | – | – | 0.72 µM
12 | CC[C@H](C)[C@H](NC(=O)C[C@H](O)[C@H](CC(C)C)NC(=O)[C@H](Cc1ccccc1)NC(=O)C(C)(Cc1ccccc1)NC(=O)OC(C)(C)C)C(=O)NCc1ccccn1 (stereo partly drawn) (Boc-[ξαMeF]F[Sta]I-{NHCH2(2-pyridyl)}) | – | – | 6.8 µM
